High-throughput results: PubChem BioAssay, The Scripps Research Institute Molecular Screening Center
An excerpt weighted towards active compounds, which were near 2.8% of everything screened.
HTRA1 inhibitor: inhibitors of human serine peptidase HTRA1; Q92743; recombinant HTRA1, FP-rhodamine activity-based probe, fluorescence polarization; inhibition, % at 5.96 µM; 340,000 tested, 0.5% active; AID 504803; in the data active = inhibition above about 36%;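 note: 0% = enzyme with DMSO and 100% = wells lacking enzyme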
pPAFAH inh: inhibitors of human plasma PAF acetylhydrolase (pPAFAH); 330,000 tested, 1.5% active; inhibition, % at 3.39 µM; recombinant pPAFAH, FP-rhodamine probe fluorescence polarization;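 active = inhibition above the mean inhibition across the screen plus 3 SD, cut at about 25% in these data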;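 note: inhibitors block binding of the rhodamine activity-based probe so polarization drops; 0% = enzyme with DMSO and 100% = wells lacking pPAFAH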
Target sequence (Q13093 whole entry, looked up): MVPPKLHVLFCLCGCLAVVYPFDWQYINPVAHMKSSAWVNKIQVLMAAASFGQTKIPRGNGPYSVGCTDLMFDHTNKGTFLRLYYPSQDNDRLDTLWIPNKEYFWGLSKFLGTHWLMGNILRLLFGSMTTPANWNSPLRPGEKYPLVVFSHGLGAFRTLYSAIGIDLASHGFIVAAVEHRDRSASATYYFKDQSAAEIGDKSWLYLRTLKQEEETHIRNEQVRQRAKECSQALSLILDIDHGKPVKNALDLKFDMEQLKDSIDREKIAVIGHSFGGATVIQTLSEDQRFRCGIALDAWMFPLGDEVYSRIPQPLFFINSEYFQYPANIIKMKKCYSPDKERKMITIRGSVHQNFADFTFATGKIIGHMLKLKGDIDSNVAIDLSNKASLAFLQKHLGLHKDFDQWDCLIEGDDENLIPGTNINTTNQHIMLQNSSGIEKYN
PAFAH1B3 FP inh: PAFAH1B3 (human) inhibition | Q15102 | recombinant PAFAH1B3, FP-rhodamine probe, fluorescence polarization | inhibition, % at 3.39 µM | 340,000 tested, 0.28% active;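 active = inhibition above the screen-wide average of all tested compounds plus 3 SD, cut at about 25% in these data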;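 note: 0% = enzyme with DMSO only and 100% = wells lacking PAFAH1B3 protein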
Target sequence (Q15102 whole entry, looked up): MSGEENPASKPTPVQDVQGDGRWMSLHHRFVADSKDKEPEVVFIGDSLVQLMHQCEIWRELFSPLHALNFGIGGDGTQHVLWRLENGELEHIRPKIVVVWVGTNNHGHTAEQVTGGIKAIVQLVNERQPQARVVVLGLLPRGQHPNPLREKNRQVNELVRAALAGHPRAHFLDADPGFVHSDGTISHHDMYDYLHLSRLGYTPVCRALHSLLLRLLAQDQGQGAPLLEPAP
PAFAH2 FP inh: inhibitors of human PAFAH2 | recombinant PAFAH2, FP-rhodamine activity probe, fluorescence polarization | 340,000 tested, 0.99% active | AID 492956 | inhibition, % at 3.39 µM | Q99487;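 active = inhibition above the mean over all tested compounds plus 3 SD, cut at about 30% in these data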;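 note: inhibitors block probe labeling of enzyme so polarization drops; 0% = enzyme with DMSO and 100% = wells lacking PAFAH2 protein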
ABHD4 inh: ABHD4 (mouse) inhibition, primary FP screen; Q8VD66; purified mABHD4, FP-Rh probe fluorescence polarization; inhibition, % at 8.92 µM; 370,000 tested, 0.54% active;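 active = inhibition exceeding the mean over every tested compound plus 3 SD, cut at about 30% in these data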;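 note: 0% = plate median of compound wells and 100% = S159A mutant with DMSO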
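System: mouse ABHD4 enzyme, wild type / Medium: HEPES pH 7.0, NaCl, Pluronic buffer / Reagent: FP-Rh activity-based fluorescent probe / Control set: S159A mutant high control, sample median low control / Detection: fluorescence polarization with parallel and perpendicular emission, 525/598 nm / Schedule: 45 min + 60 min at 25 °C / Compound dosing: 8.92 µM, single dose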
PAFAH1B2 inh: inhibitors of human PAFAH1B2; 340,000 tested, 1.2% active; inhibition, % at 3.39 µM; recombinant PAFAH1B2, FP-rhodamine activity probe, fluorescence polarization; P68402; AID 492953;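 active = inhibition above the mean of all tested compounds plus 3 SD, cut at about 24% in these data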;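 note: 0% = enzyme with DMSO and 100% = wells lacking PAFAH1B2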
pPAFAH confirm: confirmation of human plasma PAF acetylhydrolase (pPAFAH) inhibitors; shares compounds with pPAFAH inh; inhibition, % at 3.39 µM; 2,300 tested, 72% active; recombinant pPAFAH, FP-Rh probe fluorescence polarization;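 active = mean inhibition of the triplicate above the hit cutoff set for the earlier primary screen, cut at about 25% in these data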;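 note: 0% = enzyme with DMSO and 100% = wells lacking pPAFAH enzyme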
HTRA1 inh conf: HTRA1 (human) inhibition, confirmation; shares compounds with HTRA1 inhibitor; recombinant HTRA1, FP-rhodamine activity-based probe, fluorescence polarization; inhibition, % at 5.96 µM; 1,600 tested, 66% active;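 active = mean inhibition over three repeats above a set limit taken from the earlier primary screen, cut at about 37% in these data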;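 note: 0% = HTRA1 with DMSO and 100% = wells lacking HTRA1; inhibitors block probe binding so polarization drops and inhibition rises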
ABHD4 confirm: ABHD4 (mouse) inhibition, FP confirmation. AID 720658. shares compounds with ABHD4 inh. 1,800 tested, 55% active. inhibition, % at 8.92 µM. purified mABHD4, FP-Rh probe fluorescence polarization;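 active = mean inhibition across replicates above the hit cutoff set in the primary screen, cut at about 30% in these data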;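 note: 0% = wild-type ABHD4 with DMSO and 100% = catalytically dead S159A mutant with DMSO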
Active calls of the source: *; / = no result given.

SMILES	HTRA1 inhibitor	pPAFAH inh	PAFAH1B3 FP inh	PAFAH2 FP inh	ABHD4 inh	PAFAH1B2 inh	pPAFAH confirm	HTRA1 inh conf	ABHD4 confirm
COC(=O)c1ccc(COC(=O)CNS(=O)(=O)c2ccccc2)cc1	3.9	2.0	11.5	6.6	-2.2	-0.4	/	/	/
Cn1c(=O)oc2cc(S(=O)(=O)N3CCN(c4cccc(C(F)(F)F)c4)CC3)ccc21	/	/	/	/	0.1	/	/	/	/
CN(C)c1ncc(C2=C(Cl)C(=O)C(N3CCCC3)=C(Cl)C2=O)s1	38.5*	49.5*	26.9*	28.6	62.7*	9.5	10.1	/	83.3*
COCc1nnc(NC(=O)CCCOc2ccccc2OC)s1	4.0	3.0	-13.4	-0.4	1.4	7.8	/	/	/
CN(C)/C=C1/Sc2ccccc2C1=O	0.6	0.8	-8.1	-12.5	2.3	5.9	/	/	/
CCOC(=O)Cc1nc(N2CCN(CCO)CC2)c2c(C)c(C(=O)OCC)sc2n1	/	/	/	/	0.1	/	/	/	/
O=[N+]([O-])c1cccc(N/N=C/c2cccc(O)c2O)c1	59.7*	60.2*	16.7	8.4	36.5*	-2.5	66.3*	73.9*	34.1*
NN1C(=O)/C(=C\c2ccco2)SC1=S	/	41.6*	/	/	41.5*	/	1.7	/	0.8
C=CCN(C)C(C#Cc1ccccc1)Cc1ccccc1 (stereo unspecified)	/	/	/	/	-1.3	/	/	/	/
O=C(/C=C/c1ccco1)NC(=S)Nc1ccc(N2CCCC2)cc1	24.6	47.0*	0.8	0.8	37.3*	2.0	13.7	/	8.9
COc1cccc(=O)c2c(C)n(-c3ccc(C(=O)O)cc3)c(C)c12	11.1	36.9*	6.3	10.0	30.2*	1.9	0.8	/	16.5
Oc1ccc(-c2csc(-c3ccccc3)n2)cc1O	59.2*	45.0*	1.4	0.0	31.4*	-0.3	58.8*	48.4*	31.2*
Cc1ccc(NS(=O)(=O)c2ccc(Cl)c(N=Nc3c(O)[nH]c(=O)[nH]c3=O)c2)cc1Cl	0.8	88.8*	26.0*	41.1*	31.0*	15.6	89.4*	/	48.3*
O=c1cc(-c2ccc(O)c(O)c2)oc2c1ccc1ccccc12	66.1*	77.9*	33.6*	48.0*	33.6*	14.2	81.7*	73.9*	30.9*
Cc1ccc(Nc2ccc(N)cc2S(=O)(=O)O)cc1	80.1*	49.9*	6.8	11.4	65.0*	8.2	4.9	21.3	17.6
COc1ccc(S(=O)(=O)Nc2cccc(N(C)S(C)(=O)=O)c2)cc1C	4.2	-2.7	-4.3	0.5	7.2	-0.3	/	/	/
O=C(O)c1ccc(N/N=C/c2cn(Cc3ccccc3F)c3ccccc23)cc1	4.5	45.7*	14.2	9.5	46.4*	8.2	62.5*	/	68.7*
COC(=O)[C@H]1C[C@@]2(C3C=CC=C3)c3ccccc3N[C@H]2N1	/	/	/	/	2.5	/	/	/	/
CCOc1ccc(-c2csc(N3CCC(C(N)=O)CC3)n2)cc1	/	/	/	/	1.5	/	/	/	/
CCc1nc2ccc(C(=O)NCCc3ccc(OC)c(OC)c3)cc2nc1CC	4.6	1.1	13.2	4.1	-0.6	3.4	/	/	/
CCN(CC)c1ccc(NC(=O)c2cc3c(C)nn(-c4ccccc4)c3s2)cc1	/	/	/	/	-1.6	/	/	/	/
CCCCCCCCN1C(=O)[C@@H](CC(=O)NCc2cccc3ccccc23)C[C@@]2(C(=O)OC)C1=C[C@H](C(C)(C)C)O[C@@H]2C	/	/	/	/	3.7	/	/	/	/
Cc1cc2nc3c(=O)[nH]c(=S)[nH]c3nc2cc1NC(=O)C(F)(F)F	45.7*	78.8*	9.3	-1.0	65.1*	5.1	5.1	3.0	18.4
CCN(CC)c1ccc(N=Cc2ccc([N+](=O)[O-])o2)cc1	63.8*	43.1*	3.6	8.9	45.2*	2.7	16.9	41.0*	15.5
CN(C)c1ccc(C(=O)Nc2nc3c(s2)CCCC3)cc1	-4.9	12.0	4.2	1.5	20.6	8.2	/	/	/
SMILES	HTRA1 inhibitor	pPAFAH inh	PAFAH1B3 FP inh	PAFAH2 FP inh	ABHD4 inh	PAFAH1B2 inh	pPAFAH confirm	HTRA1 inh conf	ABHD4 confirm
CCOC(=O)C(C(C)=O)c1c(Br)c(O)c(O)c2c(C(=O)c3ccc(C)cc3)coc12 (stereo unspecified)	69.1*	47.1*	4.9	11.1	32.5*	1.8	34.7*	78.2*	38.3*
COc1ccc(CN2C(=O)c3ccccc3C2C(=O)NC2CCCC2)c(OC)c1 (stereo unspecified)	-10.2	0.9	-1.1	3.1	4.7	6.3	/	/	/
O=C(O)C1Nc2c(O)cccc2C2C=CCC12 (stereo unspecified)	50.1*	87.7*	39.5*	50.2*	43.5*	35.8*	42.5*	/	47.2*
Cc1nn(-c2ccccc2)c(Cl)c1/C=N/Nc1ccc(S(=O)(=O)Nc2ccccc2C(=O)O)cc1[N+](=O)[O-]	6.4	46.5*	10.3	26.3	41.9*	13.4	78.1*	/	62.0*
CCCCCC(=O)Nc1nc(C)c(-c2csc(Nc3cc(OC)ccc3OC)n2)s1	41.8*	39.6*	14.8	7.7	43.9*	8.8	28.7*	21.4	56.1*
Cc1ccc(S(=O)(=O)Oc2ccc(/C=N/N=C3/NC(=O)C(CC(=O)O)S3)cc2)cc1 (stereo unspecified)	/	/	/	/	-0.3	/	/	/	/
CCOC(=O)C1Nc2ccc(Br)cc2C2C=CCC12 (stereo unspecified)	65.3*	35.0*	12.0	13.8	52.7*	6.3	3.9	2.4	52.1*
O=C1CC(N(O)c2ccccc2)C(=O)N1c1ccc(Cl)c(Cl)c1 (stereo unspecified)	60.0*	49.1*	4.2	1.1	46.2*	-2.6	4.9	0.0	88.6*
O=C(CCCN1C(=O)/C(=C\c2ccco2)SC1=S)Nc1ccc(O)cc1C(=O)O	5.0	68.1*	3.0	38.7*	46.2*	19.4	11.3	/	6.8
CCCC1CCC2(CCC(=O)N2CCC#N)CC1 (stereo unspecified)	/	/	/	/	8.6	/	/	/	/
O=C1CCCC2=C1C(c1ccc(O)c(O)c1)Nc1ccc3ccccc3c12 (stereo unspecified)	63.5*	35.7*	3.4	4.7	32.1*	6.0	31.2*	71.9*	25.5
CCC(=O)Nc1ccc(NC(=S)NC(=O)/C=C/c2ccco2)cc1	-3.7	9.1	10.5	0.9	13.9	-0.3	/	/	/
O=C(O)c1ccc(N2C(=O)/C(=C/C=C/c3ccccc3)SC2=S)cc1	-8.3	7.9	-1.3	4.0	-3.7	-6.0	/	/	/
O=C(NCc1ccc(C(F)(F)F)cc1)O[C@H]1CC[C@@]23CCCN2C(=O)CCC[C@H]3C1	/	/	/	/	-0.1	/	/	/	/
CCN(CC)c1c2c(nc3ncnn13)CCCC2	/	/	/	/	7.5	/	/	/	/
